# In ChEMBL document CHEMBL1156912, “Subtlety of the structure-affinity and structure-efficacy relationships around a nonpeptide oxytocin receptor agonist” (J Med Chem, 2010):
# Activity calls are given as the source filed them. The calls are words filed in the database; no cut-off is given here.
# How the values were obtained:
# [1] = target: T1, Vasopressin V1a receptor (Homo sapiens, UniProt P37288); assay: Activity at human vasopressin V1a receptor expressed in CHO cells assessed as inhibition of agonist-induced inositol phosphate accumulation; type: functional, cell-based
# Procedure, shortened: (§1)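 Human V1a receptor in stably transfected CHO cells, seeded at 80000 cells/well overnight. Cells were preincubated 10 min at 37 °C with ligand (10 fM–100 μM, ≤1% final DMSO), then challenged with 2 nM AVP for 30 min. IP1 was read by IP-One HTRF. K_inact was derived by Cheng–Prusoff-type correction using AVP K_act 1.20 nM. Fixed-concentration lines are % inhibition, n = 2.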
# Target sequence in this assay (P37288 whole entry, looked up): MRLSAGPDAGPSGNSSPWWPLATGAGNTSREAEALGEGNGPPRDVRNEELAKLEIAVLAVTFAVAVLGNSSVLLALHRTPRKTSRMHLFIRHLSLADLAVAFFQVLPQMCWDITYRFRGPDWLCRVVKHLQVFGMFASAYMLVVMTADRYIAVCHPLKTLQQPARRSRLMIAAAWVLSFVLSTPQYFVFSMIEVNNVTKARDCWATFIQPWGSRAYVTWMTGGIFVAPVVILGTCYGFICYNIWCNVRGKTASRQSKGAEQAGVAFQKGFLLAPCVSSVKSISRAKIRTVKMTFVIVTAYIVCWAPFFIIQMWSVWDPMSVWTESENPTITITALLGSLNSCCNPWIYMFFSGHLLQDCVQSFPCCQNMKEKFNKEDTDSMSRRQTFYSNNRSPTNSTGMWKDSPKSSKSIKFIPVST
# [2] = target: T2, Vasopressin V2 receptor (Homo sapiens, UniProt P30518); assay: Activity at human vasopressin V2 receptor expressed in CHO cells assessed as inhibition of agonist-induced cAMP accumulation at 1 uM; type: functional, cell-based
# T2 sequence (P30518 whole entry): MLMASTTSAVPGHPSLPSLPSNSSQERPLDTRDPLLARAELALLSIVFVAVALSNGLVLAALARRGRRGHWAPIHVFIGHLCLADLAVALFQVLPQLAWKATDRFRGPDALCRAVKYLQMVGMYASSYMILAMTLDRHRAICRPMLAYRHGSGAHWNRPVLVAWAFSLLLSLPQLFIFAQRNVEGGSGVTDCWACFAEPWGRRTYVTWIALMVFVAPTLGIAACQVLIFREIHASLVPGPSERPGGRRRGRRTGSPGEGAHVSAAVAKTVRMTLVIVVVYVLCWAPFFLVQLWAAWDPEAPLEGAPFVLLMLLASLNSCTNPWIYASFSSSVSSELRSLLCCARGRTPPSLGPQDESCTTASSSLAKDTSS
# [3] = target: T2, Vasopressin V2 receptor; assay: Displacement of [3H]AVP from human vasopressin V2 receptor expressed in CHO cells; type: cell-based; conditions: read-out: Ki
# Procedure, shortened: (§2)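 Membranes came from CHO cells stably expressing the human receptor; OT-R and V1a-R cells were treated overnight with 5 mM butyrate. Membrane protein was 10–15 μg (OT, V1a) or 5 μg (V2), incubated 30 min at 30 °C in 50 mM Tris-HCl, 5 mM MgCl2, 1 mg/mL BSA, pH 7.4, with 1–2 nM [3H]AVP and competitor 0.1 pM–100 μM. Nonspecific binding: 10 μM AVP. Filtration, then Ki via Cheng–Prusoff. Mean ± SEM of ≥3 experiments in triplicate.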
# [4] = target: T2, Vasopressin V2 receptor; assay: Activity at human vasopressin V2 receptor expressed in CHO cells assessed as cAMP accumulation; type: functional, cell-based
# Procedure, shortened: (§3)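 V2-R agonism in CHO cells at 1000 cells/well, stimulated 30 min at 37 °C in D-MEM containing 0.1 mM Ro-20-1724 and 1 mg/mL BSA. cAMP was read by cAMP dynamic 2 HTRF. K_act from the sigmoidal fit. Emax is % of the 0.1 μM AVP response. Single-concentration values are % of AVP maximum.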
# [5] = target: T2, Vasopressin V2 receptor; assay: Activity at human vasopressin V2 receptor expressed in CHO cells assessed as cAMP accumulation at 1 uM; type: functional, cell-based; procedure, shortened: as §3
# [6] = target: T1, Vasopressin V1a receptor; assay: Activity at human vasopressin V1a receptor expressed in CHO cells assessed as inositol phosphate accumulation; type: functional, cell-based
# Procedure, shortened: (§4)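 Human V1a-expressing CHO cells, 80000 cells/well, exposed to ligand for 30 min at 37 °C. IP1 was measured by HTRF IP-One. EC50 (K_act) from the dose–response curve. Emax is relative to the 1 μM AVP maximum. Weak responses are reported as % of AVP maximum at 1 μM ligand.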
# Target sequence in this assay (P37288 whole entry, looked up): as the sequence (P37288 whole entry, looked up) above
# [7] = target: T3, Oxytocin receptor (Homo sapiens) (UniProt P30559); assay: Activity at human oxytocin receptor expressed in CHO cells assessed as inhibition of agonist-induced inositol phosphate accumulation at 1 uM; type: functional, cell-based; design: scale not given: the % may be the effect or the level left
# T3 sequence (whole entry): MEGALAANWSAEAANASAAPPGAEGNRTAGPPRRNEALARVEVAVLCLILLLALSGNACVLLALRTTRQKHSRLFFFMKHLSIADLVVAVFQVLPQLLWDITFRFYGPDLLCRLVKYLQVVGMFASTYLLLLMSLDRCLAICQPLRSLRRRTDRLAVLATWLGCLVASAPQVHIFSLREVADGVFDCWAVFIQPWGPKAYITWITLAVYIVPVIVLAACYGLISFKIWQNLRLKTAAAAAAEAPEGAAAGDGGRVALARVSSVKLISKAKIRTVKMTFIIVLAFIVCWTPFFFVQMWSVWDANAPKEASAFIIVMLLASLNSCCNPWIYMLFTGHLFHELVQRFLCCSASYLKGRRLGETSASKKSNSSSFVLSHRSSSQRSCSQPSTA
# [8] = target: T3, Oxytocin receptor (Homo sapiens); assay: Activity at human oxytocin receptor expressed in CHO cells assessed as inositol phosphate accumulation; type: functional, cell-based
# Procedure, shortened: (§5)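 Agonist mode on CHO cells stably expressing human OT receptor: 30 min at 37 °C with ligand, 10 fM–100 μM, ≤1% final DMSO. IP1 accumulation was read by IP-One HTRF, ΔF from the 665/620 ratio. K_act is the EC50 from the sigmoidal fit. Emax is % of the 1 μM OT maximal response. Single-concentration lines are % of OT maximum, n = 2. Mean of ≥3 experiments in triplicate.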
# [9] = target: T3, Oxytocin receptor (Homo sapiens); assay: Activity at human oxytocin receptor expressed in CHO cells assessed as inositol phosphate accumulation at 1 uM; type: functional, cell-based; procedure, shortened: as §5
# [10] = target: T1, Vasopressin V1a receptor; assay: Displacement of [3H]AVP from human vasopressin V1a receptor expressed in CHO cells; type: cell-based; conditions: read-out: Ki; procedure, shortened: as §2
# Target sequence in this assay (P37288 whole entry): as the sequence (P37288 whole entry, looked up) above
# [11] = target: T1, Vasopressin V1a receptor; assay: Activity at human vasopressin V1a receptor expressed in CHO cells by NFAT-luciferase gene reporter assay; type: cell-based
# [12] = target: T4, Oxytocin receptor (Homo sapiens, UniProt P30559); assay: Displacement of [3H]AVP from human oxytocin receptor expressed in CHO cells; type: cell-based; conditions: read-out: Ki; procedure, shortened: as §2
# T4 sequence (P30559 whole entry): T3 sequence (whole entry)
# [13] = target: T3, Oxytocin receptor (Homo sapiens); assay: Activity at human oxytocin receptor expressed in CHO cells assessed as inositol phosphate accumulation up to 100 uM; type: functional, cell-based; procedure, shortened: as §5
# [14] = target: T3, Oxytocin receptor (Homo sapiens); assay: Activity at human oxytocin receptor expressed in CHO cells assessed as inhibition of agonist-induced inositol phosphate accumulation at 10 uM; type: functional, cell-based; design: scale not given: the % may be the effect or the level left
# [15] = target: T2, Vasopressin V2 receptor; assay: Activity at human vasopressin V2 receptor expressed in CHO cells assessed as inhibition of agonist-induced cAMP accumulation at 10 uM; type: functional, cell-based; design: Activity: scale not given: the % may be the effect or the level left
# [16] = target: T1, Vasopressin V1a receptor; assay: Activity at human vasopressin V1a receptor expressed in CHO cells assessed as inositol phosphate accumulation at 1 uM; type: functional, cell-based; procedure, shortened: as §4
# Target sequence in this assay (P37288 whole entry, looked up): as the sequence (P37288 whole entry, looked up) above
# [17] = target: T3, Oxytocin receptor (Homo sapiens); assay: Activity at human oxytocin receptor expressed in CHO cells assessed as inhibition of agonist-induced inositol phosphate accumulation; type: functional, cell-based
# [18] = target: T4, Oxytocin receptor; assay: Activity at human oxytocin receptor expressed in CHO cells by NFAT-luciferase gene reporter assay; type: cell-based
# [19] = target: T1, Vasopressin V1a receptor; assay: Activity at human vasopressin V1a receptor expressed in CHO cells assessed as inhibition of agonist-induced inositol phosphate accumulation at 1 uM; type: functional, cell-based; design: scale not given: the % may be the effect or the level left; procedure, shortened: as §1
# Target sequence in this assay (P37288 whole entry, looked up): as the sequence (P37288 whole entry, looked up) above
# [20] = target: T2, Vasopressin V2 receptor; assay: Activity at human vasopressin V2 receptor expressed in CHO cells by cAMP dynamic 2 assay
# [21] = target: T3, Oxytocin receptor (Homo sapiens); assay: Activity at human oxytocin receptor expressed in CHO cells assessed as inositol phosphate accumulation up to 10 uM; type: functional, cell-based
# Procedure, shortened: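 CHO cells stably expressing human OT receptor, seeded 80000 cells/well overnight at 37 °C. Ligands 10 fM to 100 μM (≤1% DMSO) in IP-One stimulation buffer, 30 min at 37 °C with 5% CO₂. IP₁ read by HTRF at 665/620 nm. EC50 (K_act) from sigmoidal curves; Emax as % of 1 μM OT maximum. Triplicate wells, ≥3 experiments.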
# [22] = target: T1, Vasopressin V1a receptor; assay: Activity at human vasopressin V1a receptor expressed in CHO cells assessed as inositol phosphate accumulation up to 100 uM; type: functional, cell-based; procedure, shortened: as §4
# Target sequence in this assay (P37288 whole entry, looked up): as the sequence (P37288 whole entry, looked up) above
# [23] = target: T2, Vasopressin V2 receptor; assay: Activity at human vasopressin V2 receptor expressed in CHO cells assessed as inhibition of agonist-induced cAMP accumulation at 100 uM; type: functional, cell-based; design: scale not given: the % may be the effect or the level left
# [24] = target: T2, Vasopressin V2 receptor; assay: Activity at human vasopressin V2 receptor expressed in CHO cells assessed as cAMP accumulation at 10 uM; type: functional, cell-based; procedure, shortened: as §3
# [25] = target: T2, Vasopressin V2 receptor; assay: Activity at human vasopressin V2 receptor expressed in CHO cells assessed as cAMP accumulation up to 100 uM; type: functional, cell-based; procedure, shortened: as §3
# [26] = target: T1, Vasopressin V1a receptor; assay: Activity at human vasopressin V1a receptor expressed in CHO cells assessed as inhibition of agonist-induced inositol phosphate accumulation at 100 uM; type: functional, cell-based; design: scale not given: the % may be the effect or the level left; procedure, shortened: as §1
# Target sequence in this assay (P37288 whole entry, looked up): as the sequence (P37288 whole entry, looked up) above
# [27] = target: T1, Vasopressin V1a receptor; assay: Activity at human vasopressin V1a receptor expressed in CHO cells assessed as inhibition of agonist-induced inositol phosphate accumulation at 10 uM; type: functional, cell-based; design: scale not given: the % may be the effect or the level left; procedure, shortened: as §1
# [28] = target: T2, Vasopressin V2 receptor; assay: Activity at human vasopressin V2 receptor expressed in CHO cells assessed as inhibition of agonist-induced cAMP accumulation; type: functional, cell-based
Compound,Kinact [1],Activity [2],Ki [3],Kact [4],Emax [5],Ki [10],Ki [12],Activity [16],Kinact [17],other results
Cc1cc(C(=O)N2Cc3cccn3Cc3ccccc32)ccc1CNC(=O)N1CCC[C@H]1C(=S)N1CCCN(C)CC1,754 nM,–,3400 nM,–,9%,> 1000 nM,2500 nM,inactive,–,Activity [13]: inactive; Activity [14]: 11%; Inhibition [15]: 43%; Kact [8]: 110 µM; Emax [9]: 50.6%
Cc1cc(C(=O)N2CCC(N3C(=O)OCc4ccccc43)CC2)ccc1CNC(=O)N1CCC[C@H]1C(=S)N1CCCN(C)CC1,–,inactive,–,–,–,> 5000 nM,245 nM,inactive,383 nM,Activity [19]: inactive; Activity [21]: inactive; Activity [5]: inactive
CN1CCCN(C(=S)[C@@H]2CCCN2C(=O)NCc2ccc(C(=O)N3Cc4cccn4Cc4ccccc43)c(Cl)c2)CC1,–,–,> 5000 nM,–,–,> 5000 nM,> 5000 nM,–,–,Activity [22]: inactive; Activity [23]: 94%; Activity [24]: 13%; Activity [25]: inactive; Activity [14]: 17%; Activity [26]: 92%; Activity [15]: 25%; Activity [27]: 7%
Cc1ccn(-c2ccc(C(=O)N3Cc4cnn(C)c4Nc4ccccc43)c(Cl)c2)n1,13 nM,inactive,29 nM,8.4 nM,94%,27 nM,17 nM,inactive,69 nM,Activity [8]: inactive

# Further lines, with some results ahead:
Kinact [1],Activity [2],Ki [3],Kact [4],Emax [5],Ki [10],Ki [12],Activity [16],Kinact [17],Compound,other results
271 nM,inactive,> 1000 nM,599 nM,84%,330 nM,147 nM,–,–,Cc1cc(C(=O)N2Cc3cnn(C)c3Nc3ccccc32)ccc1CNC(=O)N1CCC[C@H]1C(=S)N1CCCN(C)CC1,Activity [6]: inactive; Activity [7]: 16%; Kact [8]: 0.667 µM; Emax [9]: 58%; Activity [11]: inactive
–,inactive,50 nM,9.5 nM,75%,344 nM,199 nM,inactive,488 nM,Cc1ccn(-c2ccc(C(=O)N3Cc4cccn4Cc4ccccc43)c(Cl)c2)n1,EC50 [18]: 125 nM; Activity [19]: 33%; EC50 [20]: 39.9 nM; Activity [9]: inactive; EC50 [11]: 465 nM
32.5 nM,–,913 nM,–,–,18 nM,27.8 nM,inactive,14.8 nM,Cc1ccn(-c2ccc(C(=O)N3Cc4cnn(C)c4Nc4ccccc43)cc2C)n1,Kinact [28]: 253 nM; Activity [5]: inactive
